# Source: ChEMBL document CHEMBL1122670, “Synthesis of previously inaccessible quinazolines and 1,4-benzodiazepines as potential anticonvulsants” (J Med Chem, 1984)
# Where “and” joins values, the source holds several entries; their conditions need not be identical. Equal entries are not always repeated. Calls of active or inactive are those of the source.
# Assays:
# Mus musculus [1] = assay: Effective dose (ED50) was determined in sc Met (pentylenetetrazole) seizure threshold test; type: functional
# Summary of the method: (§1)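 ADD Program screen in mice. Doses of 30, 100, 300 and 600 mg/kg were given, four animals per dose, with tests at 30 min and at 4 h. sc Met endpoint: no threshold seizure (single clonic spasm of 5 s) after an sc convulsant dose 99 of pentylenetetrazol. Rotorod assessed acute neurotoxicity. ED50/TD50 were estimated graphically; Litchfield-Wilcoxon 95% confidence limits were added for selected cases.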
# Mus musculus [2] = assay: Evaluated for seizure threshold test at a dose 600 mg/kg &MMT is the maximal metrazole threshold to tonic flexion.; type: functional
# Summary of the method: (§2)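 0.5% pentylenetetrazol (with 0.9% NaCl and 0.001% heparin) was infused into a lateral tail vein at 6.31 μL/s. Time to 3 s of persistent clonus (MST) or hindlimb tonic flexion (MMT) was converted to mg/kg infused. Tested at 0.5 h (some at 4 h or 1 h). Results are % change from controls, by Student's t test.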
# [3] = Compound was determined in rotarod test and expressed as TD50; type: ADME, organism-based; conditions: mouse, in vivo
# Summary of the method: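 ADD Program screen in mice. Doses of 30, 100, 300 and 600 mg/kg were given, four animals per dose, with tests at 30 min and at 4 h. sc Met endpoint: no threshold seizure (single clonic spasm of 5 s) after an sc convulsant dose 99 of pentylenetetrazol. Rotorod assessed acute neurotoxicity.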
# Mus musculus [4] = assay: Evaluated for seizure threshold test at a dose 600 mg/kg &MST is the metrazole seizure threshold to persistent clonus; type: functional
# Summary of the method: (§3)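 At 0.5 h (some at 1 or 4 h), 0.5% pentylenetetrazol in 0.9% NaCl with 0.001% heparin was infused into the tail vein at 6.31 μL/s. Time to 3 s persistent clonus (MST) or tonic flexion (MMT) was converted to mg/kg, reported as % change vs controls, Student's t test.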
# Mus musculus [5] = assay: Evaluated for seizure threshold test at a dose 25 mg/kg &MST is the metrazole seizure threshold to persistent clonus; I = Inactive.; type: functional, organism-based; set-up: dose 25 mg/kg; summary of the method: as §2
# Mus musculus [6] = assay: Effective dose (ED50) was determined in sc Met (pentylenetetrazole) seizure threshold test; I = Inactive.; type: functional, organism-based; summary of the method: as §1
# Mus musculus [7] = assay: Evaluated for seizure threshold test at a dose 25 mg/kg &MMT is the maximal metrazole threshold to tonic flexion; I = Inactive.; type: functional, organism-based; set-up: dose 25 mg/kg; summary of the method: as §2
# Mus musculus [8] = species on record: Mus musculus; assay: Compound was determined in rotarod test and expressed as TD50; I = Inactive.; type: ADME, organism-based; conditions: in vivo; summary of the method: as §1
# Mus musculus [9] = assay: Evaluated for seizure threshold test at a dose 0.2 mg/kg &MST is the metrazole seizure threshold to persistent clonus; type: functional; summary of the method: as §3
# Mus musculus [10] = assay: Evaluated for seizure threshold test at a dose 0.2 mg/kg &MMT is the maximal metrazole threshold to tonic flexion.; type: functional; summary of the method: as §3
# Mus musculus [11] = assay: Evaluated for seizure threshold test at a dose 1 mg/kg &MST is the metrazole seizure threshold to persistent clonus; type: functional; summary of the method: as §3
# Mus musculus [12] = assay: Evaluated for seizure threshold test at a dose 1 mg/kg &MMT is the maximal metrazole threshold to tonic flexion.; type: functional; summary of the method: as §3
# [13] = molecular target: GABA-A receptor; anion channel; assay: Binding affinity for umolar GABA-A central benzodiazepine receptor; type: protein-complex assay, Mus musculus
# Mus musculus [14] = assay: Evaluated for seizure threshold test at a dose 300 mg/kg & MMT is the maximal metrazole threshold to tonic flexion; I - inactive; type: functional, organism-based; set-up: dose 300 mg/kg; summary of the method: as §3
# Mus musculus [15] = assay: Evaluated for seizure threshold test at a dose 300 mg/kg & MST is the metrazole seizure threshold to persistent clonus; type: functional; summary of the method: as §3
# [16] = Compound was evaluated for median lethal dose; type: ADME, organism-based; conditions: mouse, in vivo
# Mus musculus [17] = assay: Evaluated for seizure threshold test at a dose 100 mg/kg & MMT is the maximal metrazole threshold to tonic flexion; I = inactive; type: functional, organism-based; set-up: dose 100 mg/kg; summary of the method: as §3
# [18] = molecular target: GABA-A receptor; anion channel (Mus musculus) (UniProt Q8BHJ7+P26048+Q8QZW7+P50571+Q9R0Y8+P22723+A2AMW3+P62812+Q9JLF1+P26049+P22933+Q9D6F4+P63080+P27681+P16305); assay: Inhibition of binding to GABA-A central benzodiazepine receptor (inactive); type: protein-complex assay
# Mus musculus [19] = assay: Evaluated for seizure threshold test at a dose 100 mg/kg & MST is the metrazole seizure threshold to persistent clonus; I = inactive; type: functional, organism-based; set-up: dose 100 mg/kg; summary of the method: as §3
# Mus musculus [20] = assay: Evaluated for seizure threshold test at a dose 100 mg/kg & MMT is the maximal metrazole threshold to tonic flexion; I - inactive; type: functional, organism-based; set-up: dose 100 mg/kg; summary of the method: as §2
# Mus musculus [21] = assay: Evaluated for seizure threshold test at a dose 100 mg/kg & MST is the metrazole seizure threshold to persistent clonus; type: functional; summary of the method: as §3
# Mus musculus [22] = assay: Evaluated for seizure threshold test at a dose 100 mg/kg & MMT is the maximal metrazole threshold to tonic flexion.; type: functional; summary of the method: as §3
# Mus musculus [23] = assay: Evaluated for seizure threshold test at a dose 1.0 mg/kg &MST is the metrazole seizure threshold to persistent clonus; type: functional; summary of the method: as §3
# Mus musculus [24] = assay: Evaluated for seizure threshold test at a dose 1.0 mg/kg &MMT is the maximal metrazole threshold to tonic flexion.; type: functional; summary of the method: as §3
# Mus musculus [25] = assay: Evaluated for seizure threshold test at a dose 39 mg/kg & MMT is the maximal metrazole threshold to tonic flexion.; type: functional; summary of the method: as §3
# Mus musculus [26] = assay: Evaluated for seizure threshold test at a dose 49 mg/kg & MST is the metrazole seizure threshold to persistent clonus; type: functional; summary of the method: as §3
# Mus musculus [27] = assay: In vivo inhibition of Benzodiazepine (BDZ) binding in mice; type: functional, organism-based
# Mus musculus [28] = assay: Evaluated for seizure threshold test at a dose 300 mg/kg & MMT is the maximal metrazole threshold to tonic flexion; I - Inactive.; type: functional; summary of the method: as §2
# Mus musculus [29] = assay: Evaluated for seizure threshold test at a dose 100 mg/kg & MMT is the maximal metrazole threshold to tonic flexion; I - Inactive.; type: functional, organism-based; set-up: dose 100 mg/kg; summary of the method: as §2
# Mus musculus [30] = assay: Evaluated for seizure threshold test at a dose 300 mg/kg & MST is the metrazole seizure threshold to persistent clonus; I = Inactive.; type: functional, organism-based; set-up: dose 300 mg/kg; summary of the method: as §2
# [31] = system: GABA-A receptor; anion channel; assay: Inhibition of binding to GABA-A central benzodiazepine receptor (Inactive at 80 uM); type: protein-complex assay, Mus musculus
# Mus musculus [32] = assay: Evaluated for seizure threshold test at a dose 300 mg/kg & MMT is the maximal metrazole threshold to tonic flexion; I = Inactive.; type: functional, organism-based; set-up: dose 300 mg/kg; summary of the method: as §2
# Mus musculus [33] = assay: Effective dose (ED50) was determined in sc Met (pentylenetetrazole) seizure threshold test; I = Inactive at all doses including 600 mg/kg; type: functional, organism-based; set-up: dose 600 mg/kg; summary of the method: as §1
# Mus musculus [34] = assay: Evaluated for seizure threshold test at a dose 30 mg/kg & MMT is the maximal metrazole threshold to tonic flexion; I = Inactive.; type: functional, organism-based; set-up: dose 30 mg/kg; summary of the method: as §2
# Mus musculus [35] = assay: Evaluated for seizure threshold test at a dose 30 mg/kg & MST is the metrazole seizure threshold to persistent clonus; type: functional; summary of the method: as §3
smiles,measurement,setting,value
Cc1cc(C(=O)C2CC2)c(N)c(C#N)c1C,ED50,Mus musculus [1],600 mg/kg
same,Change,Mus musculus [2],37%
same,TD50,[3],> 600 mg/kg
same,Change,Mus musculus [4],23%
Cc1cc(C(=O)c2ccccc2)c(N)c(C#N)c1C,Change,Mus musculus [5],Not significant
same,ED50,Mus musculus [6],inactive
same,Change,Mus musculus [7],Not significant
same,TD50,Mus musculus [8],Not Active
O=C1CN=C(c2ccccc2)c2cc(Cl)ccc2N1 [NORDAZEPAM],ED50,Mus musculus [1],0.28 mg/kg
same,Change,Mus musculus [9],48%
same,Change,Mus musculus [10],inactive
same,Change,Mus musculus [11],70%
same,Change,Mus musculus [12],35%
same,Ki,[13],73 µM
Cc1cc2c(c(C#N)c1C)NC(=O)CN=C2c1ccccc1,ED50,Mus musculus [1],370 mg/kg
same,Change,Mus musculus [14],inactive
same,Change,Mus musculus [15],44%
same,LD50,[16]; read-out: LD,> 2 mg/kg
same,TD50,[3],> 1000 mg/kg
same,Change,Mus musculus [17],inactive
same,Change,[18],inactive
same,Change,Mus musculus [19],inactive
CC1N=CNc2c1cc(-c1ccccc1)c(-c1ccccc1)c2C#N (centres undefined),Change,Mus musculus [5],Not significant
same,ED50,Mus musculus [6],inactive
same,Change,Mus musculus [7],Not significant
same,TD50,Mus musculus [8],Not Active
Cc1cc(C(=O)c2ccccc2)c(NC(=O)CBr)c(C#N)c1C,ED50,Mus musculus [1],480 mg/kg
same,Change,Mus musculus [20],inactive
same,Change,Mus musculus [21]; 100 mg/kg,70% and 37%
same,Change,Mus musculus [22],49%
same,TD50,[3],600 mg/kg
CN1C(=O)CN=C(c2ccccc2)c2cc(Cl)ccc21 [DIAZEPAM],ED50,Mus musculus [1],0.17 mg/kg
same,Change,Mus musculus [23],60%
same,Change,Mus musculus [9],50%
same,Change,Mus musculus [10],15%
same,Change,Mus musculus [24],40%
same,TD50,[3],7.3 mg/kg
Cc1cc2c(-c3ccccc3F)nc(O)nc2c(C#N)c1C,Change,Mus musculus [5],Not significant
same,ED50,Mus musculus [6],inactive
same,Change,Mus musculus [7],Not significant
same,TD50,Mus musculus [8],Not Active
Cc1cc2c(-c3ccccc3)nc(O)nc2c(C#N)c1C,Change,Mus musculus [5],Not significant
same,ED50,Mus musculus [6],inactive
same,Change,Mus musculus [7],Not significant
same,TD50,Mus musculus [8],Not Active
Cc1cc2c(c(C#N)c1C)NC(=O)CN=C2c1ccccc1F,ED50,Mus musculus [1],48.9 mg/kg
same,Change,Mus musculus [21],65%
same,Change,Mus musculus [25],30%
same,Change,Mus musculus [26],23%
same,IC50,Mus musculus [27],0.01 nM
same,Change,Mus musculus [22],50%
same,TD50,[3],710 mg/kg
CC(=O)c1cc(C)c(C)c(C#N)c1NC(=O)CBr,ED50,Mus musculus [1],500 mg/kg
same,Change,Mus musculus [28],-17%
same,Change,Mus musculus [15],-22%
same,Change,Mus musculus [21],-14%
same,Change,Mus musculus [29],Not significant
same,TD50,[3],600 mg/kg
Cc1cc2c(c(C#N)c1C)NC=NC2C1CCCCC1 (centres undefined),Change,Mus musculus [30],inactive
same,IC50,[31],Not Active
same,Change,Mus musculus [32],inactive
same,ED50,Mus musculus [33],inactive
same,TD50,[3],> 600 mg/kg
CC1=NCC(=O)Nc2c1cc(C)c(C)c2C#N,Change,Mus musculus [34],Not significant
same,ED50,Mus musculus [33],inactive
same,LD50,[16],150 mg/kg
same,Change,Mus musculus [35],30%
same,TD50,[3],70 mg/kg
O=C1NC(=O)C(c2ccccc2)(c2ccccc2)N1 [PHENYTOIN],Ki,[13],155 µM
